Results reported in ChEMBL document CHEMBL1268916, “Second generation 2-pyridyl biphenyl amide inhibitors of the hedgehog pathway” (Bioorg Med Chem Lett, 2010).
In brackets after ≈: the same amount, converted by molar mass. Activity calls are given as the source filed them. The rule behind the calls is not given here.

test system: Mus musculus; assay: Inhibition of Hedgehog signaling in Calu-6 cells xenografted nude mouse PK/PD model assessed as reduction in Gli1 mRNA expression at 75 mg/kg, po bid for 5 days measured 4 hrs post last dose relative to untreated control; assay type: functional; conditions: Calu-6, po, in the assay text read “for 5 doses” for “for 5 days”
In short: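 Nude mice bearing established Calu-6 tumors got 75 mg/kg by oral gavage BID for five doses. Tumors were harvested 4 h after the last dose. Stromal (murine) Gli1 mRNA was measured and expressed relative to vehicle-treated tumors. Compound was given as free base or HCl salt, suspended in a methylcellulose/Tween or Labrafil-based formulation.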

Row | SMILES | inhibition in vivo at 75 mg/kg [%]
1 | CS(=O)(=O)Cc1ccc(C(=O)Nc2ccc(Cl)c(-c3ccccn3)c2)c(Cl)c1 | 0
2 | CC(=O)N1CCN(c2ccc(C(=O)Nc3ccc(Cl)c(-c4ccccn4)c3)c(C)n2)CC1 | 80
3 | Cc1nc(C(F)(F)F)ccc1C(=O)Nc1ccc(Cl)c(-c2ccccn2)c1 | 40
4 | CS(=O)(=O)c1ccc(C(=O)Nc2ccc(Cl)c(-c3ccccn3)c2)c(Cl)c1 [VISMODEGIB] | 90

test system: not listed separately; assay: Plasma concentration in Calu-6 cells xenografted nude mouse PK/PD model at 25 mg/kg, po bid for 5 days measured 6 hrs post last dose relative to untreated control; assay type: ADME, organism-based; set-up: dose 25 mg/kg, route oral; conditions: not given

Row | concentration at 6 h [µM] | SMILES
5 | 1.7 | O=C(NCc1ccccn1)c1ccc(C(=O)Nc2ccc(Cl)c(-c3ccccn3)c2)c(Cl)c1

test system: not listed separately; assay: Volume of distribution at steady state in rat at 5 mg/kg, po or 1 mg/kg, iv; assay type: ADME, organism-based; conditions: in vivo, read-out: Vdss
In short: (§1)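 Male rats received the TFA salt as a solution. The IV dose was 1 mg/kg in 80% PEG or in 5% DMSO/5% cremophor. The oral dose was 5 mg/kg in 60–80% PEG.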

Row | Vd [L/kg] | SMILES
6 | 1.4 | O=C(Nc1ccc(Cl)c(-c2ccccn2)c1)c1ccc(-n2cncn2)nc1
7 | 0.38 | CC(=O)N1CCN(c2ccc(C(=O)Nc3ccc(Cl)c(-c4ccccn4)c3)c(C)n2)CC1
8 | 0.95 | Cc1nc(C(F)(F)F)ccc1C(=O)Nc1ccc(Cl)c(-c2ccccn2)c1
9 | 0.24 | Cc1ncn(-c2ccc(C(=O)Nc3ccc(Cl)c(-c4ccccn4)c3)c(C)n2)n1

test system: Mus musculus; assay: Inhibition of Hedgehog signaling in Calu-6 cells xenografted nude mouse PK/PD model assessed as reduction in Gli1 mRNA expression at 25 mg/kg, po bid for 5 days measured 4 hrs post last dose relative to untreated control; assay type: functional; conditions: not given

Row | SMILES | inhibition in vivo at 25 mg/kg [%]
10 | O=C(NCc1ccccn1)c1ccc(C(=O)Nc2ccc(Cl)c(-c3ccccn3)c2)c(Cl)c1 | 90

biological target: Cytochrome P450 2C9 (Homo sapiens, UniProt P11712); assay: Inhibition of CYP2C9; assay type: ADME; conditions: not given
Sequence (P11712 whole entry): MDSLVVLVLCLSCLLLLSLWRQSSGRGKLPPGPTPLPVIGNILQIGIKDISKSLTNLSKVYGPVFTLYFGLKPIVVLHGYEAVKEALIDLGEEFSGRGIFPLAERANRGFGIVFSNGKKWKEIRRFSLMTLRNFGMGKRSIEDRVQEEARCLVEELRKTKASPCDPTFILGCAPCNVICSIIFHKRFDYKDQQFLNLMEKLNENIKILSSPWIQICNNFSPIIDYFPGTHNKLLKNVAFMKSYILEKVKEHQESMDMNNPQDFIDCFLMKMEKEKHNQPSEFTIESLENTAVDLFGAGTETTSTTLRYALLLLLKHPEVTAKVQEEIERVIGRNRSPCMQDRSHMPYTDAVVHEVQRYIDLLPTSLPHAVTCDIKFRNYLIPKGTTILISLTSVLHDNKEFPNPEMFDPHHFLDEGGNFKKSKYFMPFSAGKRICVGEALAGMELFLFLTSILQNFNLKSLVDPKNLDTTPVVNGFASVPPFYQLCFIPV

Row | SMILES | IC50 [nM]
11 | O=C(Nc1ccc(Cl)c(-c2ccccn2)c1)c1ccc(-n2cncn2)nc1 | 200
12 | O=C(NCc1ccccn1)c1ccc(C(=O)Nc2ccc(Cl)c(-c3ccccn3)c2)c(Cl)c1 | 4500
13 | Cc1nc(C(F)(F)F)ccc1C(=O)Nc1ccc(Cl)c(-c2ccccn2)c1 | > 20000
14 | Cc1ncn(-c2ccc(C(=O)Nc3ccc(Cl)c(-c4ccccn4)c3)c(C)n2)n1 | > 20000

More lines, now with the values ahead:

Row | IC50 [nM] | SMILES
15 | 16000 | CS(=O)(=O)Cc1ccc(C(=O)Nc2ccc(Cl)c(-c3ccccn3)c2)c(Cl)c1
16 | 16000 | CC(=O)N1CCN(c2ccc(C(=O)Nc3ccc(Cl)c(-c4ccccn4)c3)c(C)n2)CC1
17 | > 20000 | CS(=O)(=O)c1ccc(C(=O)Nc2ccc(Cl)c(-c3ccccn3)c2)c(Cl)c1 [VISMODEGIB]

biological target: Cytochrome P450 3A4 (Homo sapiens, UniProt P08684); assay: Inhibition of CYP3A4; assay type: ADME; conditions: not given
Sequence (P08684 whole entry): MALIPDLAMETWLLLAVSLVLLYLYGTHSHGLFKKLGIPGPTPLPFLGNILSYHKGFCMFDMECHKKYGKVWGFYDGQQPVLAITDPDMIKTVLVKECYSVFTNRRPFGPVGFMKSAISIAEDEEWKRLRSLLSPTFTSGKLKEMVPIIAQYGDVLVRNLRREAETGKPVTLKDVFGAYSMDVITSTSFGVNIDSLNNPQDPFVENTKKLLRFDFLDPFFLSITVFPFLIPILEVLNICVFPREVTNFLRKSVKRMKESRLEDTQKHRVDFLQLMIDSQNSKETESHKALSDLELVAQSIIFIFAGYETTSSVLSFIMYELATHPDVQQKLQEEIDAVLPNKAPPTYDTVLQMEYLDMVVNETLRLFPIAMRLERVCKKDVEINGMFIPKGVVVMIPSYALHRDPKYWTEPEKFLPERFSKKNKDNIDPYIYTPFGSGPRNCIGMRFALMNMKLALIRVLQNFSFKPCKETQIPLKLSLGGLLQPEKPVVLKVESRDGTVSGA

Row | SMILES | IC50 [nM]
18 | O=C(Nc1ccc(Cl)c(-c2ccccn2)c1)c1ccc(-n2cncn2)nc1 | 200
19 | O=C(NCc1ccccn1)c1ccc(C(=O)Nc2ccc(Cl)c(-c3ccccn3)c2)c(Cl)c1 | > 20000
20 | Cc1nc(C(F)(F)F)ccc1C(=O)Nc1ccc(Cl)c(-c2ccccn2)c1 | > 20000
21 | Cc1ncn(-c2ccc(C(=O)Nc3ccc(Cl)c(-c4ccccn4)c3)c(C)n2)n1 | > 20000

Other lines, results leading:

Row | IC50 [nM] | SMILES
22 | > 20000 | CS(=O)(=O)Cc1ccc(C(=O)Nc2ccc(Cl)c(-c3ccccn3)c2)c(Cl)c1
23 | > 20000 | CC(=O)N1CCN(c2ccc(C(=O)Nc3ccc(Cl)c(-c4ccccn4)c3)c(C)n2)CC1
24 | > 20000 | CS(=O)(=O)c1ccc(C(=O)Nc2ccc(Cl)c(-c3ccccn3)c2)c(Cl)c1 [VISMODEGIB]

test system: not listed separately; assay: Thermodynamic solubility at pH 1.0; assay type: physicochemical; conditions: buffer

Row | SMILES | solubility thermodynamic [µg/mL]
25 | O=C(Nc1ccc(Cl)c(-c2ccccn2)c1)c1ccc(-n2cncn2)nc1 | 4000 (≈ 10600 µM)
26 | O=C(NCc1ccccn1)c1ccc(C(=O)Nc2ccc(Cl)c(-c3ccccn3)c2)c(Cl)c1 | 4300 (≈ 9010 µM)
27 | Cc1nc(C(F)(F)F)ccc1C(=O)Nc1ccc(Cl)c(-c2ccccn2)c1 | 1000 (≈ 2550 µM)
28 | Cc1ncn(-c2ccc(C(=O)Nc3ccc(Cl)c(-c4ccccn4)c3)c(C)n2)n1 | 900 (≈ 2220 µM)

The next lines start with the values.

Row | solubility thermodynamic [µg/mL] | SMILES
29 | 110 (≈ 253 µM) | CS(=O)(=O)Cc1ccc(C(=O)Nc2ccc(Cl)c(-c3ccccn3)c2)c(Cl)c1
30 | 3200 (≈ 7110 µM) | CC(=O)N1CCN(c2ccc(C(=O)Nc3ccc(Cl)c(-c4ccccn4)c3)c(C)n2)CC1
31 | 3500 (≈ 8310 µM) | CS(=O)(=O)c1ccc(C(=O)Nc2ccc(Cl)c(-c3ccccn3)c2)c(Cl)c1 [VISMODEGIB]

test system: not listed separately; assay: Inhibition of Hedgehog signaling in human HEPM cells assessed as reduction in receptor-mediated Gli1 mRNA expression by reporter gene assay; assay type: cell-based; conditions: not given

Row | SMILES | IC50 [nM]
32 | O=C(Nc1ccc(Cl)c(-c2ccccn2)c1)c1ccc(-n2cncn2)nc1 | 8
33 | O=C(NCc1ccccn1)c1ccc(C(=O)Nc2ccc(Cl)c(-c3ccccn3)c2)c(Cl)c1 | 0.4
34 | Cc1nc(C(F)(F)F)ccc1C(=O)Nc1ccc(Cl)c(-c2ccccn2)c1 | 15
35 | Cc1ncn(-c2ccc(C(=O)Nc3ccc(Cl)c(-c4ccccn4)c3)c(C)n2)n1 | 8

Continued, values first:

Row | IC50 [nM] | SMILES
36 | 1 | CS(=O)(=O)Cc1ccc(C(=O)Nc2ccc(Cl)c(-c3ccccn3)c2)c(Cl)c1
37 | 5 | CC(=O)N1CCN(c2ccc(C(=O)Nc3ccc(Cl)c(-c4ccccn4)c3)c(C)n2)CC1
38 | 3 | CS(=O)(=O)c1ccc(C(=O)Nc2ccc(Cl)c(-c3ccccn3)c2)c(Cl)c1 [VISMODEGIB]

test system: Mus musculus; assay: Inhibition of Hedgehog signaling in Calu-6 cells xenografted nude mouse PK/PD model assessed as reduction in Gli1 mRNA expression at 75 mg/kg, po bid for 5 doses measured 4 hrs post last dose relative to untreated control; conditions: Calu-6, po

Row | SMILES | inhibition in vivo at 75 mg/kg [%]
39 | Cc1ncn(-c2ccc(C(=O)Nc3ccc(Cl)c(-c4ccccn4)c3)c(C)n2)n1 | 50

test system: not listed separately; assay: Thermodynamic solubility at pH 6.5; assay type: physicochemical; conditions: buffer

Row | SMILES | solubility thermodynamic [µg/mL]
40 | O=C(Nc1ccc(Cl)c(-c2ccccn2)c1)c1ccc(-n2cncn2)nc1 | 8 (≈ 21.2 µM)
41 | O=C(NCc1ccccn1)c1ccc(C(=O)Nc2ccc(Cl)c(-c3ccccn3)c2)c(Cl)c1 | 3 (≈ 6.28 µM)
42 | Cc1nc(C(F)(F)F)ccc1C(=O)Nc1ccc(Cl)c(-c2ccccn2)c1 | 2 (≈ 5.1 µM)
43 | Cc1ncn(-c2ccc(C(=O)Nc3ccc(Cl)c(-c4ccccn4)c3)c(C)n2)n1 | 6 (≈ 14.8 µM)

Next, values leading:

Row | solubility thermodynamic [µg/mL] | SMILES
44 | 3 (≈ 6.89 µM) | CS(=O)(=O)Cc1ccc(C(=O)Nc2ccc(Cl)c(-c3ccccn3)c2)c(Cl)c1
45 | 6 (≈ 13.3 µM) | CC(=O)N1CCN(c2ccc(C(=O)Nc3ccc(Cl)c(-c4ccccn4)c3)c(C)n2)CC1
46 | 10 (≈ 23.7 µM) | CS(=O)(=O)c1ccc(C(=O)Nc2ccc(Cl)c(-c3ccccn3)c2)c(Cl)c1 [VISMODEGIB]

test system: not listed separately; assay: Plasma concentration in Calu-6 cells xenografted nude mouse PK/PD model at 75 mg/kg, po bid for 5 days measured 4 hrs post last dose relative to untreated control; assay type: ADME, organism-based; set-up: dose 75 mg/kg, route oral; conditions: not given
In short: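 Calu-6 tumor-bearing mice were dosed orally 75 mg/kg BID for five doses. Plasma was sampled 4 h after the last dose, at the same time as tumor harvest. Compound was given as free base or HCl salt, suspended in a methylcellulose/Tween or Labrafil-based vehicle.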

Row | SMILES | concentration at 4 h [µM]
47 | Cc1nc(C(F)(F)F)ccc1C(=O)Nc1ccc(Cl)c(-c2ccccn2)c1 | 15
48 | Cc1ncn(-c2ccc(C(=O)Nc3ccc(Cl)c(-c4ccccn4)c3)c(C)n2)n1 | 150

Further lines, results first:

Row | concentration at 4 h [µM] | SMILES
49 | 0.3 | CS(=O)(=O)Cc1ccc(C(=O)Nc2ccc(Cl)c(-c3ccccn3)c2)c(Cl)c1
50 | 22 | CC(=O)N1CCN(c2ccc(C(=O)Nc3ccc(Cl)c(-c4ccccn4)c3)c(C)n2)CC1

test system: not listed separately; assay: Clearance in rat at 5 mg/kg, po or 1 mg/kg, iv; assay type: ADME, organism-based; conditions: in vivo; in short: as §1

Row | SMILES | clearance [mL/min/kg]
51 | O=C(Nc1ccc(Cl)c(-c2ccccn2)c1)c1ccc(-n2cncn2)nc1 | 4
52 | O=C(NCc1ccccn1)c1ccc(C(=O)Nc2ccc(Cl)c(-c3ccccn3)c2)c(Cl)c1 | 6.7
53 | Cc1nc(C(F)(F)F)ccc1C(=O)Nc1ccc(Cl)c(-c2ccccn2)c1 | 4.5
54 | Cc1ncn(-c2ccc(C(=O)Nc3ccc(Cl)c(-c4ccccn4)c3)c(C)n2)n1 | 0.7

Next, values leading:

Row | clearance [mL/min/kg] | SMILES
55 | 5.5 | CS(=O)(=O)Cc1ccc(C(=O)Nc2ccc(Cl)c(-c3ccccn3)c2)c(Cl)c1
56 | 2 | CC(=O)N1CCN(c2ccc(C(=O)Nc3ccc(Cl)c(-c4ccccn4)c3)c(C)n2)CC1
57 | 3.7 | CS(=O)(=O)c1ccc(C(=O)Nc2ccc(Cl)c(-c3ccccn3)c2)c(Cl)c1 [VISMODEGIB]

test system: Mus musculus; assay: Antitumor activity in mouse medulloblastoma allograft model harboring tumors with activating mutations in Hh pathway (Ptch+/-) assessed as complete regression of tumor volume at 5 mg/kg, po bid; assay type: functional, organism-based; set-up: dose 5 mg/kg; conditions: not given
In short: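 Spontaneous medulloblastomas from Ptch+/- mice passaged subcutaneously in nude mice. Once tumors were established, mice were dosed twice daily for 20 days at 5 mg/kg BID. Tumor volume was followed over time.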

Row | SMILES | inhibition
58 | O=C(NCc1ccccn1)c1ccc(C(=O)Nc2ccc(Cl)c(-c3ccccn3)c2)c(Cl)c1 | Active

test system: not listed separately; assay: Inhibition of Hedgehog signaling in mouse S12 cells assessed as reduction in receptor-mediated Gli1 mRNA expression by reporter gene assay; assay type: cell-based; conditions: not given

Row | SMILES | IC50 [nM]
59 | O=C(Nc1ccc(Cl)c(-c2ccccn2)c1)c1ccc(-n2cncn2)nc1 | 47
60 | O=C(NCc1ccccn1)c1ccc(C(=O)Nc2ccc(Cl)c(-c3ccccn3)c2)c(Cl)c1 | 4
61 | Cc1nc(C(F)(F)F)ccc1C(=O)Nc1ccc(Cl)c(-c2ccccn2)c1 | 42
62 | Cc1ncn(-c2ccc(C(=O)Nc3ccc(Cl)c(-c4ccccn4)c3)c(C)n2)n1 | 67

The next lines start with the values.

Row | IC50 [nM] | SMILES
63 | 3 | CS(=O)(=O)Cc1ccc(C(=O)Nc2ccc(Cl)c(-c3ccccn3)c2)c(Cl)c1
64 | 22 | CC(=O)N1CCN(c2ccc(C(=O)Nc3ccc(Cl)c(-c4ccccn4)c3)c(C)n2)CC1
65 | 13 | CS(=O)(=O)c1ccc(C(=O)Nc2ccc(Cl)c(-c3ccccn3)c2)c(Cl)c1 [VISMODEGIB]

test system: Mus musculus; assay: Volume of distribution in Calu-6 cells xenografted nude mouse PK/PD model at 75 mg/kg, po bid for 5 days measured 4 hrs post last dose relative to untreated control; assay type: ADME, organism-based; set-up: dose 75 mg/kg, route oral; conditions: in vivo

Row | Vd [L/kg] | SMILES
66 | 0.15 | Cc1ncn(-c2ccc(C(=O)Nc3ccc(Cl)c(-c4ccccn4)c3)c(C)n2)n1
